Here are results for 97 compounds from ChEMBL document CHEMBL4513216, “Probing the Open Global Health Chemical Diversity Library for Multistage-Active Starting Points for Next-Generation Antimalarials” (ACS Infect Dis, 2020).

This series is described as follows: Toxicity liver stage against HepG2, at 10uM. It is filed as cell-based. Further details: test concentration 10 uM, cell line HepG2-A16-CD81EGFP. The conditions noted are these: human, HepG2-A16-CD81EGFP cells; read-out: INHIBITION
The procedure, abridged: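 Uninfected HepG2-A16-CD81EGFP cells, 3 × 10^3 per well, 1536-well, plated on prespotted compound at 10 μM final, parasite-free screening media added to match infected plates; puromycin 10 μM positive, DMSO 0.5% negative; run in parallel with 48 h PbLuc assay at 37 °C, 5% CO2; viability by CellTiter-Glo luminescence, normalized to controls.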
Regarding `CC(CO)(NC(=O)Nc1nncs1)C1CCCCC1` (configuration not stated), the cytotoxicity at 10 µM is 4.17%.

As to `O=C(c1cc2c(s1)CCC2)N1CCCCC1Cn1cccn1` (configuration not stated), the cytotoxicity at 10 µM was -4.86%.

Turning to `COc1cc(CN2CCCC2)ccc1Oc1ccc2c(c1)CC(CN)O2` (configuration not stated), the cytotoxicity at 10 µM was -7.79%.

With `O=C(c1ccc(S(=O)(=O)NCCc2ccncc2)cc1)N1CCCC1`, the cytotoxicity at 10 µM came to 1.67%.

Consider `CC1(C)CC(=O)c2cnc3nc(N4CCCC4)[nH]c(=O)c3c2C1`, for which the cytotoxicity at 10 µM is -2%.

Turning to `O=C1CCc2cc(-c3csc(CCN4CCOC4=O)n3)c(F)cc2N1`, the cytotoxicity at 10 µM was found to be 35.2%.

Consider `CNc1cc(N2CCCC2CNCc2ccccn2)ncn1` (configuration not stated), for which the cytotoxicity at 10 µM amounted to 7.31%.

`CN1CCC(CCNC(=O)N2CCN(Cc3ccon3)CC2)CC1`: the cytotoxicity at 10 µM is -6.49%.

In the case of `COc1c(CNC(C)c2sc(C)nc2C)c(C(C)C)nn1C` (configuration not stated), the cytotoxicity at 10 µM was found to be 7.97%.

Consider `COc1cc(C)cc(C(C(=O)O)N(C)Cc2cnn(C)c2)c1OC` (configuration not stated), for which the cytotoxicity at 10 µM was determined as 7.87%.

In the case of `CC(C)Cc1nc(CN2CCOC(Cn3cncn3)C2)no1` (configuration not stated), the cytotoxicity at 10 µM worked out at 2.07%.

Take `Cc1ccc(CN2CCn3c(C(=O)N(C)C)cnc3C2)cc1`: the cytotoxicity at 10 µM was -68.9%.

As for `CCC1=NC(SCC(=O)c2ccccc2)c2cc(CC)sc2N1` (configuration not stated), the cytotoxicity at 10 µM is -12.5%.

As to `CN1CCN(C2CCN(CCOc3ccc(F)cc3)CC2)C1=O`, the cytotoxicity at 10 µM is -7.8%.

Turning to `CC(=O)N(Cc1ncc(C)o1)C1CCN(Cc2csc(C)n2)C1` (configuration not stated), the cytotoxicity at 10 µM was -15.8%.

Regarding `Cc1ccc(C(CNC(=O)c2c(C)noc2C(C)C)N(C)C)cc1` (configuration not stated), the cytotoxicity at 10 µM is -12.4%.

For `O=C(Cc1ccc(F)cc1)N1CCN(CC(O)c2ccccc2)CC1` (configuration not stated), the cytotoxicity at 10 µM is -11.2%.

With `CC(C)N(C(=O)CCc1ccco1)C1CCOCC1`, the cytotoxicity at 10 µM is -5.63%.

On to `CC(=O)N1CCC(NC(=O)NCc2ncc(-c3ccccc3)o2)CC1`, for which the cytotoxicity at 10 µM was -44.7%.

Regarding `Cn1ccnc1CN1C[C@@H]2[C@@H](C1)OCC(=O)N2CC1CCCC1`, the cytotoxicity at 10 µM was -4.48%.

For the compound `Cc1cc(N2CCC(NC(=O)CCC3CCCO3)CC2)nc(C)n1` (configuration not stated), the cytotoxicity at 10 µM is -8.21%.

With `Cn1c(CN2CCCC2c2noc(C3CC3)n2)cc(=O)n(C)c1=O` (configuration not stated), the cytotoxicity at 10 µM turned out to be 4.04%.

Consider `CN1[C@@H]2CC[C@H]1CN(C(=O)c1nnc3n1CCCCC3)CC2`, for which the cytotoxicity at 10 µM is -5.43%.

In the case of `CCOc1ccnc(N2CCN(C(=O)c3cccnc3)CC2)n1`, the cytotoxicity at 10 µM is -5.19%.

As for `Cc1noc(C)c1-c1cccc(C2CCNCC2)n1`, the cytotoxicity at 10 µM was 2.98%.

Turning to `CC(NC(=O)COc1ccc(Cl)cc1Cl)c1nncn1C(C)C` (configuration not stated), the cytotoxicity at 10 µM turned out to be 1.67%.

For `CCOC(=O)N1[C@@H](c2ccco2)[C@@H](C(=O)NC)C[C@]12CCCCNC2=O`, the cytotoxicity at 10 µM was -4.57%.

As to `O=C(CC(SC1CCCCC1)C(=O)O)c1ccc(Br)cc1` (configuration not stated), the cytotoxicity at 10 µM is 3.43%.

For `Cc1ccc(Cn2cc(Br)c(NS(C)(=O)=O)n2)cc1`, the cytotoxicity at 10 µM worked out at 0.22%.

In the case of `CNC(=O)CCc1cc(C)nc(C2CCN(C3CCCCC3)CC2)c1`, the cytotoxicity at 10 µM was determined as 4.54%.

For the compound `O=C1COC2(CCN(C(=O)c3cnccn3)CC2)CN1CC1CC1`, the cytotoxicity at 10 µM was -16%.

With `Cc1ncsc1C(=O)N1CCC(O)(Cn2c(C)cc3ccncc32)CC1`, the cytotoxicity at 10 µM stood at 9.59%.

For the compound `Cc1nc(C)c(C(=O)N2CCc3[nH]nc(COc4ccccc4)c3C2)s1`, the cytotoxicity at 10 µM is -3.09%.

With `O=C(CCc1ccc2c(c1)OCO2)N1CCCCC1Cn1cccn1` (configuration not stated), the cytotoxicity at 10 µM is -17.2%.

Consider `CCC(CNC(=O)c1c(C)nn(C)c1OC)Oc1ccccc1` (configuration not stated), for which the cytotoxicity at 10 µM was -4.89%.

In the case of `Cc1nn(C)c(C)c1C1COCCN1C(=O)CSC(C)(C)C` (configuration not stated), the cytotoxicity at 10 µM came to 4.22%.

Consider `COCCS(=O)(=O)NC(C)c1ccc(-n2nc(C)cc2C)cc1` (configuration not stated), for which the cytotoxicity at 10 µM was found to be 1.91%.

`O=C(COc1cccc2c1CCC2=O)NCCSc1ccccc1`: the cytotoxicity at 10 µM was -1.22%.

As to `COc1cc(CNc2nc(N3CCOCC3)ns2)cc(OC)c1OC`, the cytotoxicity at 10 µM was -5.23%.

Turning to `CCn1ccc(C(=O)NCCCN2CCOCC2)n1`, the cytotoxicity at 10 µM was -7.9%.

Consider `CN(C)[C@@H]1CCN(c2ncccn2)[C@H]1Cc1cccnc1`, for which the cytotoxicity at 10 µM is -3.9%.

With `Cc1noc(C)c1NC(=O)N1CCC(NC(=O)OC(C)(C)C)CC1`, the cytotoxicity at 10 µM was found to be 4%.

In the case of `CN(C)C[C@H]1OC[C@@H]2CCN(S(=O)(=O)c3ccc(F)cc3)C[C@@H]21`, the cytotoxicity at 10 µM was -85.7%.

`O=C(Nc1ccc(CC(=O)N2CCSCC2)cc1)NC1CCCC1`: the cytotoxicity at 10 µM is -7.01%.

Take `O=C(CCc1nc2cccnc2[nH]1)NCc1ccc2c(c1)OCO2`: the cytotoxicity at 10 µM stood at 0.356%.

As for `Cc1cnn(CC2CCCN2C(=O)c2ccc3cc[nH]c3c2)c1` (configuration not stated), the cytotoxicity at 10 µM came to 0.409%.

In the case of `CC(C)c1nc(C2CCCN2CC(=O)N2CCNC2=O)no1` (configuration not stated), the cytotoxicity at 10 µM was -8.96%.

Take `O=C(Cn1cc(I)cn1)N1CCCCCC1`: the cytotoxicity at 10 µM worked out at 8.9%.

Turning to `Cn1cnc2c1CCN(Cc1nc(-c3ccco3)no1)C2`, the cytotoxicity at 10 µM was 0.887%.

On to `CC(C)Oc1ccc(C(=O)N2CC[C@H](O)[C@@H](n3ccnc3)CC2)cc1`, for which the cytotoxicity at 10 µM was -12.8%.

As to `CCc1noc(CNc2cccc(C(=O)N3CCSCC3)c2)n1`, the cytotoxicity at 10 µM is -5.73%.

As to `c1ccc(-c2cc(CN3CCc4cncnc4C3)on2)cc1`, the cytotoxicity at 10 µM was found to be 11.3%.

As for `Cc1nccn1-c1ccc(CNC(=O)c2ccc[nH]2)cn1`, the cytotoxicity at 10 µM is -14.2%.

For `Cc1ccc(-c2nc(CC(=O)NCC3CCCOC3)cs2)o1` (configuration not stated), the cytotoxicity at 10 µM is -48%.

For the compound `Cn1cc(C(O)CNC(=O)c2ccc(F)cc2Cl)cn1` (configuration not stated), the cytotoxicity at 10 µM came out at 0.055%.

On to `Cc1ccc(CNCc2cccc(NC(=O)CCN3CCOCC3)c2)s1`, for which the cytotoxicity at 10 µM was -1.91%.

Regarding `Cc1nc2c(c(C)c1CC(=O)Nc1cccc(C#N)c1)c(=O)[nH]n2C`, the cytotoxicity at 10 µM came to 3.99%.

On to `Cc1nc(-c2ccccc2)n(CC(=O)NC(C)C)n1`, for which the cytotoxicity at 10 µM was -14.1%.

For `CCc1nc(CC(=O)NC(C#N)CC(C)C)cs1` (configuration not stated), the cytotoxicity at 10 µM is 9.17%.

In the case of `Cc1ccc(S(=O)(=O)NCC2(O)CCOc3ccccc32)s1` (configuration not stated), the cytotoxicity at 10 µM came to 5.33%.

In the case of `CNc1ncccc1CN1CCN(C)CC(C(=O)N(C)C)C1` (configuration not stated), the cytotoxicity at 10 µM was 16.1%.

With `Fc1ccc(CN2Cc3nccn3CC(CN3CCOCC3)C2)cc1` (configuration not stated), the cytotoxicity at 10 µM was -73.7%.

Consider `CCc1nc(CNC(=O)Nc2nc(COC)cs2)cs1`, for which the cytotoxicity at 10 µM is -0.67%.

`CCc1cccnc1NCc1cnc(N2CCOCC2)nc1`: the cytotoxicity at 10 µM stood at 1.03%.

Regarding `Cn1cc(-c2nnn3c2COC(CNCc2ccccn2)C3)cn1` (configuration not stated), the cytotoxicity at 10 µM amounted to 0.298%.

As for `Cc1ccc(CN2CC[C@H]3OCC[C@@]3(COCC(=O)N(C)C)C2)s1`, the cytotoxicity at 10 µM is -97.8%.

For the compound `COC1COC2(CCN(C(=O)c3ccc4ccccc4c3)CC2)C1` (configuration not stated), the cytotoxicity at 10 µM was -98.4%.

With `CCCc1cncnc1N1CCC(NCc2cc3ccccc3[nH]2)CC1`, the cytotoxicity at 10 µM is 15.8%.

As to `Cc1noc(C)c1CC(=O)N1CCCN(Cc2cscn2)CC1`, the cytotoxicity at 10 µM came out at 2.45%.

Take `COCCN1C(=O)CCC12CCC(NC(=O)c1cnccn1)CC2` (configuration not stated): the cytotoxicity at 10 µM was -6.19%.

With `CC(C)Cc1noc(CN2CCC(NC(=O)c3cccs3)CC2)n1`, the cytotoxicity at 10 µM was -17.9%.

As to `CCc1nc(-c2noc3ccc(C(=O)N(C)CCOC)cc23)co1`, the cytotoxicity at 10 µM is -138%.

For the compound `O=C([C@H]1CC[C@@H]2[C@@H](CCN2Cc2nccs2)O1)N1CCCCO1`, the cytotoxicity at 10 µM is 6.85%.

`CCOc1ccnc(NCc2nc(C)cc(C(F)(F)F)n2)n1`: the cytotoxicity at 10 µM is -10.1%.

Consider `COC(=O)c1sc(C(NC(=O)c2ccccc2)C2CC2)nc1C` (configuration not stated), for which the cytotoxicity at 10 µM was 0.0726%.

In the case of `COC[C@H]1CCC[C@]12CN(CCc1ccccc1)CCO2`, the cytotoxicity at 10 µM was 4.34%.

Turning to `CC(C)OCCC(=O)Nc1cccc(N2CCN(CC3CC3)CC2)c1`, the cytotoxicity at 10 µM is -1.11%.

`CNc1cc(C2CN(Cc3cccnc3NC)CCO2)nc(C)n1` (configuration not stated): the cytotoxicity at 10 µM was 2.93%.

Regarding `O=S(=O)(CCNCCn1cccn1)c1ccccc1`, the cytotoxicity at 10 µM was determined as 11.5%.

As for `COc1cc(CCC(=O)NC(C)(C)C)ccc1OCC(F)(F)F`, the cytotoxicity at 10 µM was -8.76%.

As to `Cc1nc(NC2CCS(=O)(=O)CC2)cc(C2CCCNC2)n1` (configuration not stated), the cytotoxicity at 10 µM is -11%.

Turning to `COC(=O)[C@@H]1Cc2ncn(C)c2CN1S(=O)(=O)c1cccs1`, the cytotoxicity at 10 µM is -6.25%.

Take `Cc1ccc(-c2noc(CN3CCOC(Cn4cncn4)C3)n2)cc1` (configuration not stated): the cytotoxicity at 10 µM is -4.15%.

Regarding `c1cnc(N2CCC3(CCN(Cc4ccncc4)CC3)CC2)nc1`, the cytotoxicity at 10 µM is -1.85%.

On to `Cc1cc(NC(=O)CN2CCc3cnc(C)nc3C2)on1`, for which the cytotoxicity at 10 µM was -5.33%.

As for `CC(C)NC(=O)Cn1cc(-c2ccccc2)ncc1=O`, the cytotoxicity at 10 µM is -9.87%.

For the compound `Cc1cccc(CN2CCC3(CCCN(C(=O)N4CCCC4)C3)C2=O)n1` (configuration not stated), the cytotoxicity at 10 µM is 8.76%.

For the compound `CCCNC(=O)c1cc2c(s1)CCN2C(=O)CN(C)C`, the cytotoxicity at 10 µM came to 2.03%.

For the compound `CC(C)=CCC1(C(=O)O)CCCN(CCC(=O)NC2CC2)C1` (configuration not stated), the cytotoxicity at 10 µM is -7.69%.

Turning to `COc1ccc2c(c1)NC(=O)C2OC(=O)Cc1ccccc1C` (configuration not stated), the cytotoxicity at 10 µM was determined as 45.2%.

For the compound `CC(CN1CCOCC1)NC(=O)NCCc1ccc(Cl)s1` (configuration not stated), the cytotoxicity at 10 µM is -8.36%.

Take `CN(Cc1ccco1)C(=O)CN1CCOC(Cn2cncn2)C1` (configuration not stated): the cytotoxicity at 10 µM is -7.36%.

On to `Cc1cc(C)n2nc(C(=O)N3CCCC4(CNC(=O)O4)C3)cc2n1` (configuration not stated), for which the cytotoxicity at 10 µM worked out at 9.48%.

With `O=C1CC(c2ccncc2)C2(CCN(CC3CC3)CC2)N1` (configuration not stated), the cytotoxicity at 10 µM came to 11.3%.

On to `Cc1cc(N2CCC(CO)(CC3CCCCO3)CC2)c2ccccc2n1` (configuration not stated), for which the cytotoxicity at 10 µM turned out to be 4.46%.

Take `CCCn1nc2c(cc1=O)CN(CC1CCCCO1)CC2` (configuration not stated): the cytotoxicity at 10 µM was 12.5%.

`CN1CCc2nc3c(c(N)c2C1)CCCN3C`: the cytotoxicity at 10 µM worked out at 11.3%.
